Experimental findings from ChEMBL document CHEMBL1641437, “New furin inhibitors based on weakly basic amidinohydrazones” (Bioorg Med Chem Lett, 2011) are described below.

The target in test [1] is Furin (Homo sapiens, UniProt P09958). As to the kind of experiment: Inhibition of human recombinant furin by fluorescence plate reader analysis. The procedure, abridged:
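Recombinant human furin, 0.95 nM, with fluorogenic pyroGlu-Arg-Thr-Lys-Arg-AMC at 5, 20 and 50 substrate concentrations, in 100 mM HEPES pH 7.0 with 0.2% Triton X-100, 2 mM CaCl2, 0.02% sodium azide, 1 mg/mL BSA; room temperature. AMC release read by fluorescence (ex 380, em 460 nm); Ki obtained by Dixon plot.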

Test [2] has as its target T1, Subtilisin Carlsberg (Bacillus licheniformis) (UniProt P00780).
T1 sequence (whole entry): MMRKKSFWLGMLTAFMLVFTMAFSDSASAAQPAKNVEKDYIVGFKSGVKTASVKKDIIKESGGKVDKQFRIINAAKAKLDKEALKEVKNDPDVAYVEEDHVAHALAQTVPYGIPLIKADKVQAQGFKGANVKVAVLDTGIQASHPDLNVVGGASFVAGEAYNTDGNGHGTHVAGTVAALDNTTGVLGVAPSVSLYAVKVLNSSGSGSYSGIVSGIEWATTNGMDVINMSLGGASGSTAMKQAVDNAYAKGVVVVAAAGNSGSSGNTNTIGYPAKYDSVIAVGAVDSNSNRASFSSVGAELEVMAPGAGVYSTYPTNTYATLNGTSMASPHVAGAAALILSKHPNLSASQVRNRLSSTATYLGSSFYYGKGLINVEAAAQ
The test can be described thus: Inhibition of Bacillus licheniformis subtilisin at 100 uM relative to control.

Test [3] deals with Prothrombin (Homo sapiens, UniProt P00734). The test can be described thus: Inhibition of thrombin.
The target of test [4] is Coagulation factor X (Homo sapiens, UniProt P00742). As to the kind of experiment: Inhibition of factor 10a.
Coagulation factor X, sequence (P00742 41-179 limits assumed): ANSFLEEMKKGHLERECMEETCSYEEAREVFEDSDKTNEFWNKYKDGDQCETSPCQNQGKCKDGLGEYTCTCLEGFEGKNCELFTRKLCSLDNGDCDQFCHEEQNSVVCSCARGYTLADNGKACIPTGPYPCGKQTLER
Coagulation factor X, sequence (P00742 235-488 limits assumed): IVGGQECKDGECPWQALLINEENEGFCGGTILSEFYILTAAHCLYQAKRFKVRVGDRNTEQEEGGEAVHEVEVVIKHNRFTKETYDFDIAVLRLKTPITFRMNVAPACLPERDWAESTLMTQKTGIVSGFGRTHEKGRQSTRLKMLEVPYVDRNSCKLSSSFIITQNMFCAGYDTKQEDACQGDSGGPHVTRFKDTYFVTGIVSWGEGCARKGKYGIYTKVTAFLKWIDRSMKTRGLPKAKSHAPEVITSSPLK
Test [5] can be described thus: Inhibition of trypsin.
The target of test [6] is Plasminogen (Homo sapiens, UniProt P00747). As to the kind of experiment: Inhibition of plasmin.
Plasminogen, sequence (P00747 97-580 limits assumed): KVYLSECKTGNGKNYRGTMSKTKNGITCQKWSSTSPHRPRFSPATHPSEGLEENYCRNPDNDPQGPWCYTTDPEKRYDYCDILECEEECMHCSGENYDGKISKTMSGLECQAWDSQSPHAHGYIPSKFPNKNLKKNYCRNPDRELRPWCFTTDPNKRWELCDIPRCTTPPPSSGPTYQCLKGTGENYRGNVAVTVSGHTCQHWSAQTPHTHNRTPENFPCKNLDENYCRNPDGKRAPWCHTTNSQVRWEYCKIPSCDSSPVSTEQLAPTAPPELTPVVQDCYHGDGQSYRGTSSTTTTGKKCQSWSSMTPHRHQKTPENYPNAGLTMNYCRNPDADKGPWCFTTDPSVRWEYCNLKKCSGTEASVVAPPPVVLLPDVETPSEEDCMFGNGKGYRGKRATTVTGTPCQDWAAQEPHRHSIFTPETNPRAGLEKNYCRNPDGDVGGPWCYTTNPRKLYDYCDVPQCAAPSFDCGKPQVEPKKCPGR
Plasminogen, sequence (P00747 581-810 limits assumed): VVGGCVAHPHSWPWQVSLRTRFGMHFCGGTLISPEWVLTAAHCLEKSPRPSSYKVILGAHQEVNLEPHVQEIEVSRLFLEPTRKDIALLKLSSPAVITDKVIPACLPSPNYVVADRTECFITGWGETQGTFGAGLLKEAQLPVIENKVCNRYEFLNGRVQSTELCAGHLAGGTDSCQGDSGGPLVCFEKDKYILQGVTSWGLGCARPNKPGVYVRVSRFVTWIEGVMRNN

A word on the Ki: it is a dissociation constant, usually derived from enzyme kinetics or from competition with a known ligand. The term inhibition denotes the percentage by which the read-out fell short of the control.

Furin, sequence (P09958 whole entry): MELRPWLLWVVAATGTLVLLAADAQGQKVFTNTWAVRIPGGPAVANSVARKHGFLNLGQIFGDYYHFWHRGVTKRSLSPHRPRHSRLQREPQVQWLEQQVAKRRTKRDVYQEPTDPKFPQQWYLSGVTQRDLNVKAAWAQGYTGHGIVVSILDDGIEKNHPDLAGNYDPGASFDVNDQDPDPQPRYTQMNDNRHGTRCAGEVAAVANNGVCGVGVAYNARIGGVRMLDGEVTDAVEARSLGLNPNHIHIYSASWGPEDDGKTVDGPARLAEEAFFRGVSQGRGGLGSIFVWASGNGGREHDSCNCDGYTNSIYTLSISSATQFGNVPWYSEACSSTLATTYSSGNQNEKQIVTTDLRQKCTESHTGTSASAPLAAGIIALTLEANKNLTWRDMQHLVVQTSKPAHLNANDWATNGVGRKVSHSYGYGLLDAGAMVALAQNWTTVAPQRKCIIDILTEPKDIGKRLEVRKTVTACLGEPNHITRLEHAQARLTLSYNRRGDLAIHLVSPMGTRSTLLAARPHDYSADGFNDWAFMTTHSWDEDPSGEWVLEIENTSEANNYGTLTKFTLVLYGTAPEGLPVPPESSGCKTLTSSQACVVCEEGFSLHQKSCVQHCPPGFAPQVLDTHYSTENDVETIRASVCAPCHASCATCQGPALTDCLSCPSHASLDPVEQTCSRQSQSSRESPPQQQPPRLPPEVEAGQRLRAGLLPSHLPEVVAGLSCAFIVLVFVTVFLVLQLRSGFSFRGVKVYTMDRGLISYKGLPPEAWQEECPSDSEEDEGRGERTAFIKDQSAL

As to `C/C(=N\NC(=N)N)c1cccc(/C(C)=N/NC(=N)N)c1`, the inhibition constant (Ki) in test [1] was 4.78 µM. The same compound displayed an inhibition in test [2] of 0%.

Consider `N=C(N)N/N=C/c1cccc(/C=N/NC(=N)N)c1`, for which the Ki in test [1] was determined as 11.5 µM. In addition, the inhibition in test [2] came out at 4.4%.

For `C/C(=N\NC(=N)N)c1ccc(Oc2ccc(/C(C)=N/NC(=N)N)cc2)cc1`, in test [1], the inhibition constant (Ki) worked out at 44 µM.

As for `C/C(=N/NC(=N)N)c1cc(NC(=O)CC(=O)Nc2cc(/C(C)=N/NC(=N)N)cc(/C(C)=N/NC(=N)N)c2)cc(/C(C)=N/NC(=N)N)c1`, the Ki in test [1] was 1.13 µM. Also, the inhibition in test [2] was determined as 7.7%.

Take `N=C(N)NNC(=O)c1cccc(C(=O)NNC(=N)N)c1`: the Ki in test [1] was 27.9 µM.

As to `C/C(=N\NC(=N)N)c1cc(NC(=O)CCCN)cc(/C(C)=N/NC(=N)N)c1`, the Ki in test [1] was found to be 1.2 µM; in test [3] it was 1000 µM; in test [4] it was 1000 µM; in test [5], 12 µM; in test [6], 110 µM.

Consider `C/C(=N\NC(=N)N)c1ccc(/C(C)=N/NC(=N)N)cc1`, for which the Ki amounted to 1.84 µM in test [1] and 786 µM in test [3]. The same compound returned an inhibition in test [2] of 7.9%.

On to `C/C(=N\NC(=N)N)c1cc(NC(=O)[C@H](N)CCCNC(=N)N)cc(/C(C)=N/NC(=N)N)c1`, for which the inhibitory constant (Ki) in test [1] was determined as 1.13 µM; in test [3], 1000 µM; in test [4], 1000 µM; in test [5], 68 µM; in test [6] it was 1000 µM.

For `C/C(=N\NC(=N)N)c1cc(NS(=O)(=O)c2ccccc2)cc(/C(C)=N/NC(=N)N)c1`, the Ki was 1.55 µM in test [1]; 32 µM in test [3]; 80 µM in test [4]; 59 µM in test [5]; 400 µM in test [6].

`C/C(=N\NC(=N)N)c1cc(N)cc(/C(C)=N/NC(=N)N)c1`: the Ki in test [1] came out at 1.82 µM.

Turning to `C/C(=N\NC(=N)N)c1cc(NC(=O)CCCCNC(=N)N)cc(/C(C)=N/NC(=N)N)c1`, the Ki is 1.04 µM in test [1]; 1000 µM in test [3]; 1000 µM in test [4]; 23 µM in test [5]; 1000 µM in test [6].

As to `N=C(N)N/N=C/c1ccc(/C=N/NC(=N)N)cc1`, the Ki in test [1] turned out to be 1.47 µM; in test [3], 68 µM. The compound also returned an inhibition in test [2] of 0%.

Consider `N=C(N)NNC(=O)c1ccccc1`, for which, in test [1], the Ki was found to be 376 µM.

Consider `NC(N)=NNC(=O)c1ccc(C(=O)NN=C(N)N)cc1`, for which the Ki in test [1] was determined as 173 µM; in test [3] it was 1000 µM.

In the case of `C/C(=N/NC(=N)N)c1cc(OCC(=O)Nc2cc(/C(C)=N\NC(=N)N)cc(/C(C)=N/NC(=N)N)c2)cc(/C(C)=N\NC(=N)N)c1`, the inhibition constant (Ki) in test [1] came out at 0.58 µM; in test [3], 0.86 µM.

Consider `C/C(=N/NC(=N)N)c1cccc(OCC(=O)Nc2cc(/C(C)=N\NC(=N)N)cc(/C(C)=N/NC(=N)N)c2)c1`, for which, in test [1], the Ki amounted to 1.46 µM.

As for `C/C(=N/NC(=N)N)c1cc(NC(=O)COc2ccc(/C(C)=N/NC(=N)N)cc2)cc(/C(C)=N/NC(=N)N)c1`, the Ki in test [1] came to 1.94 µM.

Consider `C/C(=N/NC(=N)N)c1cc(OCC(=O)Nc2ccccc2)cc(/C(C)=N\NC(=N)N)c1`, for which the Ki in test [1] is 1.35 µM.

Regarding `N=C(N)N/N=C1\C/C(=N\NC(=N)N)c2ccccc21`, in test [1], the Ki was 17.3 µM.

Consider `C/C(=N\NC(=N)N)c1ccccc1`, for which the Ki in test [1] stood at 273 µM.

For the compound `C/C(=N\NC(=N)N)c1cc(NC(=O)CCCNC(=N)N)cc(/C(C)=N/NC(=N)N)c1`, the Ki was found to be 0.46 µM in test [1]; 800 µM in test [3]; 16 µM in test [4]; 2.8 µM in test [5]; 1000 µM in test [6]. The compound also came in with an inhibition in test [2] of 7.9%.

For `N=C(N)N/N=C/c1ccccc1`, in test [1], the Ki was > 500 µM.

Take `C/C(=N/NC(=N)N)c1cc(NC(=O)COc2ccccc2)cc(/C(C)=N/NC(=N)N)c1`: in test [1], the Ki was 5.61 µM.

On to `C/C(=N\NC(=N)N)c1cc(NC(=O)CCCCCNC(=N)N)cc(/C(C)=N/NC(=N)N)c1`, for which the Ki in test [1] came out at 1.42 µM; in test [3], 1000 µM; in test [4] it was 1000 µM; in test [5] it was 110 µM; in test [6], 1000 µM.
